The structures appear in SMILES notation. pIC50: −log10 of the molar value.

Drawing on ChEMBL document CHEMBL1158842, “Antiproliferative triterpene saponins from Entada africana” (J Nat Prod, 2006), this text covers IC50 for 9 compounds.

One experiment concerns J774.A1. The experiment can be described thus: Antiproliferative activity against mouse J774A1 cells after 72 hrs by MTT conversion assay. It counts as cell-based. The settings on record: J774.A1, 72 h. The method, boiled down: (§1)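 Cells (3.4 × 10^4 per well) adhered 2 h at 37 °C, 5% CO2; medium replaced with fresh medium and 1:4 serial dilutions of test compound added, then incubated 72 h; 6-mercaptopurine serial dilutions in some experiments. Viability by MTT conversion, OD read at 620 nm; % dead cells = 100 − (OD treated/OD control) × 100.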

For the next experiment, the system named is WEHI-164. The experiment can be described thus: Antiproliferative activity against mouse WEHI164 cells after 72 hrs by MTT conversion assay. The experiment is classed as functional, cell-based. Particulars: for IC50: wehi-164; for pIC50: Mus musculus, WEHI-164, 72 h, read-out: IC50. The method, boiled down:
as §1

In another experiment the test system is HEK293. The experiment can be described thus: Antiproliferative activity against HEK293 cells after 72 hrs by MTT conversion assay. The experiment is classed as cell-based, Homo sapiens. Particulars: for IC50: hek293; for pIC50: Homo sapiens, HEK293, 72 h, read-out: IC50. The method, boiled down: as §1

`CC(=O)N[C@H]1[C@H](O[C@H]2CC[C@]3(C)[C@H]4CC=C5[C@@H]6CC(C)(C)CC[C@]6(C(=O)O[C@@H]6O[C@H](COC(C)=O)[C@@H](O)[C@H](O[C@@H]7OC[C@@H](O)[C@H](O)[C@H]7O)[C@H]6O[C@@H]6OC[C@@H](O)[C@H](O[C@@H]7OC[C@](O)(CO)[C@H]7O)[C@H]6O)[C@H](O)C[C@@]5(C)[C@]4(C)CC[C@H]3C2(C)C)O[C@H](CO[C@@H]2OC[C@H](O)[C@H](O[C@@H]3OC[C@@H](O)[C@H](O)[C@H]3O)[C@H]2O)[C@@H](O[C@@H]2O[C@H](CO)[C@@H](O)[C@H](O)[C@H]2O)[C@@H]1O`: the pIC50 in the experiment with J774.A1 is 5.54. The IC50 result in the experiment with WEHI-164 and in the experiment with HEK293 was “Not Traceable” each time.

In the case of `C=C[C@@](C)(O)CC/C=C(\C)C(=O)O[C@@H]1[C@@H](OC(=O)/C=C/c2ccccc2)[C@H](O[C@H]2[C@H](O)[C@@H](COC(C)=O)O[C@@H](OC(=O)[C@]34CCC(C)(C)C[C@H]3C3=CC[C@@H]5[C@@]6(C)CC[C@H](O[C@@H]7O[C@H](CO[C@@H]8OC[C@H](O)[C@H](O[C@@H]9OC[C@@H](O)[C@H](O)[C@H]9O)[C@H]8O)[C@@H](O[C@@H]8O[C@H](CO)[C@@H](O)[C@H](O)[C@H]8O)[C@H](O)[C@H]7NC(C)=O)C(C)(C)[C@@H]6CC[C@@]5(C)[C@]3(C)C[C@H]4O)[C@@H]2O[C@@H]2OC[C@@H](O)[C@H](O[C@@H]3OC[C@](O)(CO)[C@H]3O)[C@H]2O)OC[C@H]1O`, the pIC50 with J774.A1 is 6.08; in the experiment with WEHI-164, 6.42; in the experiment with HEK293, 6.44.

For `CC(=O)N[C@H]1[C@H](O[C@H]2CC[C@]3(C)[C@H]4CC=C5[C@@H]6CC(C)(C)CC[C@]6(C(=O)O[C@@H]6O[C@H](CO)[C@@H](O)[C@H](O[C@@H]7OC[C@@H](O)[C@H](O)[C@H]7O)[C@H]6O[C@@H]6OC[C@@H](O)[C@H](O[C@@H]7OC[C@](O)(CO)[C@H]7O)[C@H]6O)[C@H](O)C[C@@]5(C)[C@]4(C)CC[C@H]3C2(C)C)O[C@H](CO[C@@H]2OC[C@H](O)[C@H](O[C@@H]3OC[C@@H](O)[C@H](O)[C@H]3O)[C@H]2O)[C@@H](O[C@@H]2O[C@H](CO)[C@@H](O)[C@H](O)[C@H]2O)[C@@H]1O`, in the experiment with J774.A1, the pIC50 is 5.92. Further, the IC50 result with WEHI-164 and in the experiment on HEK293 was “Not Traceable” each time.

As for `C=C[C@](C)(O)CC/C=C(\C)C(=O)O[C@@H]1[C@@H](O)[C@H](O[C@H]2[C@H](O)[C@@H](COC(C)=O)O[C@@H](OC(=O)[C@]34CCC(C)(C)C[C@H]3C3=CC[C@@H]5[C@@]6(C)CC[C@H](O[C@@H]7O[C@H](CO[C@@H]8OC[C@H](O)[C@H](O[C@@H]9OC[C@@H](O)[C@H](O)[C@H]9O)[C@H]8O)[C@@H](O[C@@H]8O[C@H](CO)[C@@H](O)[C@H](O)[C@H]8O)[C@H](O)[C@H]7NC(C)=O)C(C)(C)[C@@H]6CC[C@@]5(C)[C@]3(C)C[C@H]4O)[C@@H]2O[C@@H]2OC[C@@H](O)[C@H](O[C@@H]3OC[C@](O)(CO)[C@H]3O)[C@H]2O)OC[C@H]1O`, the pIC50 is 6.28 in the experiment with J774.A1, 6.31 with WEHI-164 and 6.57 with HEK293.

With `CC(=O)N[C@H]1[C@H](O[C@H]2CC[C@]3(C)[C@H]4CC=C5[C@@H]6CC(C)(C)CC[C@]6(C(=O)O[C@@H]6O[C@H](COC(C)=O)[C@@H](O)[C@H](O[C@@H]7OC[C@@H](O)[C@H](O)[C@H]7O)[C@H]6O[C@@H]6OC[C@@H](O)[C@H](O[C@@H]7OC[C@](O)(CO)[C@H]7O)[C@H]6O)[C@H](O)C[C@@]5(C)[C@]4(C)CC[C@H]3C2(C)C)O[C@H](CO[C@@H]2OC[C@H](O)[C@H](O[C@@H]3OC[C@H](O)[C@H](O)[C@H]3O)[C@H]2O)[C@@H](O[C@@H]2O[C@H](CO)[C@@H](O)[C@H](O)[C@H]2O)[C@@H]1O`, the pIC50 in the experiment with J774.A1 is 5.51. Further, the IC50 entry with WEHI-164 and in the experiment with HEK293 was “Not Traceable” throughout.

For the compound `C=C[C@](C)(O)CC/C=C(\C)C(=O)O[C@@H]1[C@@H](O)[C@H](O[C@H]2[C@H](O)[C@@H](COC(C)=O)O[C@@H](OC(=O)[C@]34C[C@H](O)C(C)(C)C[C@H]3C3=CC[C@@H]5[C@@]6(C)CC[C@H](O[C@@H]7O[C@H](CO[C@@H]8OC[C@H](O)[C@H](O[C@@H]9OC[C@@H](O)[C@H](O)[C@H]9O)[C@H]8O)[C@@H](O[C@@H]8O[C@H](CO)[C@@H](O)[C@H](O)[C@H]8O)[C@H](O)[C@H]7NC(C)=O)C(C)(C)[C@@H]6CC[C@@]5(C)[C@]3(C)C[C@H]4O)[C@@H]2O[C@@H]2OC[C@@H](O)[C@H](O[C@@H]3OC[C@](O)(CO)[C@H]3O)[C@H]2O)OC[C@H]1O`, the results for the pIC50 in the experiment with J774.A1, with WEHI-164 and in the experiment on HEK293 were 7.51, 7.00 and 6.60, respectively.

With `C=C[C@@](C)(O)CC/C=C(\C)C(=O)O[C@@H]1[C@@H](OC(=O)/C=C/c2ccccc2)[C@H](O[C@H]2[C@H](O)[C@@H](COC(C)=O)O[C@@H](OC(=O)[C@]34C[C@H](O)C(C)(C)C[C@H]3C3=CC[C@@H]5[C@@]6(C)CC[C@H](O[C@@H]7O[C@H](CO[C@@H]8OC[C@H](O)[C@H](O[C@@H]9OC[C@H](O)[C@H](O)[C@H]9O)[C@H]8O)[C@@H](O[C@@H]8O[C@H](CO)[C@@H](O)[C@H](O)[C@H]8O)[C@H](O)[C@H]7NC(C)=O)C(C)(C)[C@@H]6CC[C@@]5(C)[C@]3(C)C[C@H]4O)[C@@H]2O[C@@H]2OC[C@@H](O)[C@H](O[C@@H]3OC[C@](O)(CO)[C@H]3O)[C@H]2O)OC[C@H]1O`, the pIC50 in the experiment on J774.A1 was 5.52; with WEHI-164, 5.57; in the experiment on HEK293, 5.55.

Take `CC(=O)N[C@H]1[C@H](O[C@H]2CC[C@]3(C)[C@H]4CC=C5[C@@H]6CC(C)(C)[C@@H](O)C[C@]6(C(=O)O[C@@H]6O[C@H](COC(C)=O)[C@@H](O)[C@H](O[C@@H]7OC[C@@H](O)[C@H](O)[C@H]7O)[C@H]6O[C@@H]6OC[C@@H](O)[C@H](O[C@@H]7OC[C@](O)(CO)[C@H]7O)[C@H]6O)[C@H](O)C[C@@]5(C)[C@]4(C)CC[C@H]3C2(C)C)O[C@H](CO[C@@H]2OC[C@H](O)[C@H](O[C@@H]3OC[C@@H](O)[C@H](O)[C@H]3O)[C@H]2O)[C@@H](O[C@@H]2O[C@H](CO)[C@@H](O)[C@H](O)[C@H]2O)[C@@H]1O`: the pIC50 was 5.66 in the experiment with J774.A1, 5.70 with WEHI-164 and 5.41 in the experiment on HEK293.

Turning to `CC(=O)N[C@H]1[C@H](O[C@H]2CC[C@]3(C)[C@H]4CC=C5[C@@H]6CC(C)(C)CC[C@]6(C(=O)O[C@@H]6O[C@H](COC(C)=O)[C@@H](O)[C@H](O[C@@H]7OC[C@@H](O)[C@H](O)[C@H]7OC(=O)/C=C/c7ccccc7)[C@H]6O[C@@H]6OC[C@@H](O)[C@H](O[C@@H]7OC[C@](O)(CO)[C@H]7O)[C@H]6O)[C@H](O)C[C@@]5(C)[C@]4(C)CC[C@H]3C2(C)C)O[C@H](CO[C@@H]2OC[C@H](O)[C@H](O[C@@H]3OC[C@@H](O)[C@H](O)[C@H]3O)[C@H]2O)[C@@H](O[C@@H]2O[C@H](CO)[C@@H](O)[C@H](O)[C@H]2O)[C@@H]1O`, the pIC50 was 6.01 in the experiment on J774.A1, 6.03 in the experiment on WEHI-164 and 6.25 in the experiment with HEK293.
